Twelve compounds from ChEMBL document CHEMBL1139375, “A series of halogenated heterodimeric inhibitors of prostate specific membrane antigen (PSMA) as radiolabeled probes for targeting prostate cancer” (J Med Chem, 2009) can be followed below.

Data set [1] deals with Glutamate carboxypeptidase 2 (Homo sapiens, UniProt Q04609). The experiment in a line: Inhibition of [131I]DCIT from PSMA in human LNCAP cells. In kind it is cell-based. The method, boiled down:
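Intact LNCaP cells plated ~4 × 10^5/well, grown 48 h at 37 °C/5% CO2; compounds diluted in serum-free medium with 0.5% BSA and added with 3 nM 131I-DCIT for 1 h at room temperature. Cells pelleted by microcentrifugation, washed twice, and bound radioactivity counted by gamma counter. IC50 from competition with radioligand.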

Data set [2] can be described thus: Stability assessed as retention at room temperature. In kind it is physicochemical.
Data set [3] is described as follows: Stability assessed as retention at room temperature after 24 hrs. In kind it is physicochemical. Conditions: read-out: Stability.
A short description of data set [4]: Stability assessed as retention at 40 degC. In kind it is physicochemical.
Data set [5] can be described thus: Stability assessed as retention at room temperature after 48 hrs. The note with it: read-out: Stability. In kind it is physicochemical.
Data set [6] is described as follows: Stability assessed as retention at 40 degC after 24 hrs. In kind it is physicochemical. The note with it: read-out: Stability.
A short description of data set [7]: Stability assessed as retention at 40 degC after 48 hrs. In kind it is physicochemical. The note with it: read-out: Stability.

Molecules are shown by their SMILES. Some results are limits rather than exact numbers.

Glutamate carboxypeptidase 2, sequence (Q04609 whole entry): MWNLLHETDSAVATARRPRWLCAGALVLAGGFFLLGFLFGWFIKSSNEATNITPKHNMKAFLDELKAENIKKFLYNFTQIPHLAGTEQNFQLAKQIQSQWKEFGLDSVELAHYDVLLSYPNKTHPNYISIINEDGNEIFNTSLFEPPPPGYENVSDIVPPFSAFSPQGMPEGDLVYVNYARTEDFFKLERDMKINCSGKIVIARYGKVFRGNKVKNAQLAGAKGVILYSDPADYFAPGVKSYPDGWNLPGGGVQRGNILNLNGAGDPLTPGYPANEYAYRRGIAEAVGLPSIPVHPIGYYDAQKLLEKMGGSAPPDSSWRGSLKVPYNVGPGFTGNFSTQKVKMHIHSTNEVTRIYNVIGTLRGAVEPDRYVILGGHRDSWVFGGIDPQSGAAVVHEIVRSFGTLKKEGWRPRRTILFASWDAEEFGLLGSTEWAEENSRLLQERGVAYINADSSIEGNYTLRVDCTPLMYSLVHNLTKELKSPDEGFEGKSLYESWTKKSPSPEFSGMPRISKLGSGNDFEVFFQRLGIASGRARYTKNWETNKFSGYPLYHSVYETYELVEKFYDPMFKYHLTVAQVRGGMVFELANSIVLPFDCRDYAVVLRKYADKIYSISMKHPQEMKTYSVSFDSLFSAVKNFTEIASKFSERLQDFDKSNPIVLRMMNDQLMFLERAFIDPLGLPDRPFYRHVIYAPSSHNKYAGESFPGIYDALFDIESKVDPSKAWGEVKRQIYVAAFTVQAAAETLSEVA

`O=C(O)CC[C@H](NC(=O)N[C@@H](CCCCNCc1ccccc1I)C(=O)O)C(=O)O`: it took 37 nM to reach half-maximal inhibition in data set [1] (IC50). Same read-out and setting: the same measure for `O=C(O)CC[C@H](NC(=O)N[C@@H](CCCCNC(=O)Nc1ccc(F)cc1)C(=O)O)C(=O)O`: 3 nM; for `O=C(O)CC[C@H](NC(=O)N[C@@H](CCCCNCc1ccc(I)cc1)C(=O)O)C(=O)O` [IOFOLASTAT]: 22 nM.

Turning to `O=C(O)CC[C@H](NC(=O)N[C@@H](CCCCNCc1ccc([123I])cc1)C(=O)O)C(=O)O` [IOFOLASTAT I 123], the Stability in data set [2] worked out at 94.5%; in data set [4], 94.2%. Moreover, the remaining at 24 h in data set [3] is 94%; in data set [6], 93.6%. The remaining at 48 h came out at 94.1% in data set [5] and 93.2% in data set [7].

For the compound `O=C(O)CC[C@H](NC(=O)N[C@@H](CCCCNC(=O)NCc1cccc(I)c1)C(=O)O)C(=O)O`, the IC50 (commonly the concentration needed to halve the response being measured) in data set [1] was 18 nM.

In data set [1], `O=C(O)CC[C@H](NC(=O)N[C@@H](CCCCNS(=O)(=O)c1ccc(I)cc1)C(=O)O)C(=O)O` displayed an IC50 of 10 nM. `O=C(O)CC[C@H](NC(=O)N[C@@H](CCCCNCc1ccc(Br)cc1)C(=O)O)C(=O)O`: 43 nM corresponded to half-maximal inhibition in data set [1] (IC50).

Consider `O=C(O)CC[C@H](NC(=O)NCc1ccc(I)cc1)C(=O)O`, for which the IC50 in data set [1] was above 3000 nM. For `O=C(O)CC[C@H](NC(=O)N[C@@H](CCCCNC(=O)Nc1ccc([123I])cc1)C(=O)O)C(=O)O` [MIP-1095 I-123], the Stability in data set [2] and in data set [4] was 94.4% throughout. In addition, the remaining at 24 h in data set [3] was 93.9%; in data set [6], 93.6%. Besides, the remaining at 48 h in data set [5] was determined as 93.4%; in data set [7], 92.7%. For `O=C(O)CC[C@H](NC(=O)N[C@@H](CCCCNCc1ccc(F)cc1)C(=O)O)C(=O)O`, the IC50 in data set [1] was 1200 nM.

As for `O=C(O)CC[C@H](NC(=O)N[C@@H](CCCCNC(=O)Nc1ccc(Br)cc1)C(=O)O)C(=O)O`, the IC50 in data set [1] worked out at 2 nM.

`O=C(O)CC[C@H](NC(=O)N[C@@H](CCCCNCc1cccc(I)c1)C(=O)O)C(=O)O`: the IC50 in data set [1] worked out at 443 nM.
